Calls of active or inactive are those of the source. The calls are words filed in the database; no cut-off is given here.
Legend:
[1] = molecular target: T1, 5-hydroxytryptamine receptor 1A (Rattus norvegicus, UniProt P19327); experiment: Displacement of the radioligand [3H]8-OH-DPAT from 5-hydroxytryptamine 1A receptor
T1 sequence (P19327 whole entry): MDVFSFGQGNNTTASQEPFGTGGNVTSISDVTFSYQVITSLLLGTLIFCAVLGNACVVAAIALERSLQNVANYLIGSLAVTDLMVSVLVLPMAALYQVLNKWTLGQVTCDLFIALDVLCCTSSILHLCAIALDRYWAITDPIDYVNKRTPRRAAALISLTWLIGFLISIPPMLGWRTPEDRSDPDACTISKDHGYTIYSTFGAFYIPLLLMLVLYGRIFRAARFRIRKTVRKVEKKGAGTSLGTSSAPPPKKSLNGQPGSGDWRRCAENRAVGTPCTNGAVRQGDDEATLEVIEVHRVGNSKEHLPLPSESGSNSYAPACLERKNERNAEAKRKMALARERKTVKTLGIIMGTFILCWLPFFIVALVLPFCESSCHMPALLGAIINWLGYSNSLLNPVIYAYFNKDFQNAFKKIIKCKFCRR
Outline: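 Rat whole brain minus brain stem and cerebellum, washed membranes in 50 mM Tris pH 8.0 with 120 mM NaCl, 4 mM CaCl2, 4 mM MgCl2, 10 μM pargyline. Nonspecific with 10 μM 5-HT. IC50 by semilog linear regression, Ki via Cheng–Prusoff; 3–7 experiments, triplicates.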

D(2) dopamine receptor = D(2) dopamine receptor (Rattus norvegicus, UniProt P61169); experiment: Displacement of the radioligand [3H]spiperone from D2 receptor
Outline: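 Rat striatal membranes in 50 mM potassium phosphate buffer, incubated with 0.5 nM [3H]spiperone (3 mg tissue) 10 min at 37 °C. Nonspecific binding defined with 10 μM 6,7-ADTN. IC50 converted to Ki by Cheng–Prusoff; 3–7 experiments, each concentration in triplicate.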

Rattus norvegicus [2] = species: Rattus norvegicus; experiment: The concentration yielding a half maximal decrease of the 5-HTP was determined in rat brain striatum; format: functional
Outline: (§1)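 Reserpine-pretreated (5 mg/kg sc, 18 h) male Sprague-Dawley rats, 200–300 g; compounds in saline given sc. DOPA and 5-HTP in limbic system, striatum and hemispheres measured by HPLC with electrochemical detection. Dose–response curves of 4–6 doses (n = 4) per area, fitted to variable-slope sigmoid on log data to give ED50.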

Rattus norvegicus [3] = species: Rattus norvegicus; experiment: The concentration yielding a half maximal decrease of the DOPA was determined in rat brain striatum; format: functional; outline: as §1
Rattus norvegicus [4] = species: Rattus norvegicus; experiment: The concentration yielding a half maximal decrease of the 5-HTP was determined in rat brain hemispheres; format: functional; outline: as §1
Rattus norvegicus [5] = species: Rattus norvegicus; experiment: The concentration yielding a half maximal decrease of the 5-HTP was determined in rat limbic system; format: functional; outline: as §1
Rattus norvegicus [6] = species: Rattus norvegicus; experiment: The concentration yielding a half maximal decrease of the DOPA was determined in rat limbic system; format: functional
Rattus norvegicus [7] = species: Rattus norvegicus; experiment: Log concentration to inhibit 5-HTP accumulation was determined in rat brain hemispheres; format: functional; outline: as §1
Rattus norvegicus [8] = species: Rattus norvegicus; experiment: Log concentration to inhibit 5-HTP accumulation was determined in rat limbic system; format: functional; outline: as §1
Rattus norvegicus [9] = species: Rattus norvegicus; experiment: Log concentration to inhibit DOPA accumulation was determined in rat limbic system; format: functional; outline: as §1
Rattus norvegicus [10] = species: Rattus norvegicus; experiment: Log concentration to inhibit 5-HTP accumulation was determined in rat brain striatum; format: functional; outline: as §1
Rattus norvegicus [11] = experiment: The concentration yielding a half maximal decrease of the DOPA was determined in rat brain hemispheres; inactive at 50 umol/kg; format: functional, organism-based; outline: as §1
Rattus norvegicus [12] = experiment: Motor activity was measured by motility testing on injecting the compound subcutaneously into rats at the dose of 0.02 umol/kg (1a) and 3.5 umol/kg (1b)
Rattus norvegicus [13] = experiment: Motor activity was measured by motility testing on injecting the compound subcutaneously into rats at the dose of 12.5 umol/kg; format: functional
Outline: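 Rats given reserpine 5 mg/kg sc 18 h beforehand, then test compound sc in neck (n = 4). Placed singly in photocell motility meters straight after dosing; counts recorded for 30 min, gross behaviour observed throughout. Value as counts/30 min with SEM.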

Rattus norvegicus [14] = experiment: The concentration yielding a half maximal decrease of the DOPA was determined in rat limbic system; Partial response at 50 umol/kg; format: functional, organism-based
Rattus norvegicus [15] = experiment: The concentration yielding a half maximal decrease of the 5-HTP was determined in rat limbic system; inactive at 50 umol/kg; format: functional, organism-based; outline: as §1
Rattus norvegicus [16] = experiment: The concentration yielding a half maximal decrease of the DOPA was determined in rat brain striatum; Partial response at 50 umol/kg; format: functional, organism-based
Rattus norvegicus [17] = experiment: The concentration yielding a half maximal decrease of the 5-HTP was determined in rat brain hemispheres; Partial response at 50 umol/kg; format: functional, organism-based; outline: as §1
Rattus norvegicus [18] = experiment: The concentration yielding a half maximal decrease of the 5-HTP was determined in rat brain striatum; inactive at 50 umol/kg; format: functional, organism-based; outline: as §1
Rattus norvegicus [19] = species: Rattus norvegicus; experiment: The concentration yielding a half maximal decrease of the 5-HTP was determined in rat brain striatum.; format: functional
Rattus norvegicus [20] = experiment: The concentration yielding a half maximal decrease of the DOPA was determined in rat brain hemispheres; Partial response at 50 umol/kg; format: functional, organism-based; outline: as §1
Rattus norvegicus [21] = species: Rattus norvegicus; experiment: The concentration yielding a half maximal decrease of the 5-HTP was determined in rat brain hemispheres.; format: functional
Rattus norvegicus [22] = species: Rattus norvegicus; experiment: The concentration yielding a half maximal decrease of the 5-HTP was determined in rat limbic system.; format: functional
Rattus norvegicus [23] = species: Rattus norvegicus; experiment: The concentration yielding a half maximal decrease of the DOPA was determined in rat limbic system.; format: functional
Rattus norvegicus [24] = species: Rattus norvegicus; experiment: Log concentration to inhibit DOPA accumulation was determined in rat brain striatum; format: functional; outline: as §1
Rattus norvegicus [25] = species: Rattus norvegicus; experiment: The concentration yielding a half maximal decrease of the DOPA was determined in rat brain striatum.; format: functional
Rattus norvegicus [26] = experiment: The concentration yielding a half maximal decrease of the DOPA was determined in rat brain hemispheres; inactive at 12.5 umol/kg; format: functional, organism-based; outline: as §1
Rattus norvegicus [27] = experiment: The concentration yielding a half maximal decrease of the DOPA was determined in rat brain hemispheres; Inactive at 3.1 umol/kg; format: functional, organism-based; outline: as §1
Rattus norvegicus [28] = experiment: The concentration yielding a half maximal decrease of the DOPA was determined in rat brain striatum; Inactive at 3.1 umol/kg; format: functional, organism-based
Rattus norvegicus [29] = experiment: The concentration yielding a half maximal decrease of the DOPA was determined in rat limbic system; inactive at 50 umol/kg; format: functional, organism-based
Rattus norvegicus [30] = experiment: The concentration yielding a half maximal decrease of the 5-HTP was determined in rat brain hemispheres; inactive at 50 umol/kg; format: functional, organism-based; outline: as §1
Rattus norvegicus [31] = experiment: The concentration yielding a half maximal decrease of the DOPA was determined in rat brain striatum; inactive at 50 umol/kg; format: functional, organism-based

D(2) dopamine receptor, sequence (P61169 whole entry): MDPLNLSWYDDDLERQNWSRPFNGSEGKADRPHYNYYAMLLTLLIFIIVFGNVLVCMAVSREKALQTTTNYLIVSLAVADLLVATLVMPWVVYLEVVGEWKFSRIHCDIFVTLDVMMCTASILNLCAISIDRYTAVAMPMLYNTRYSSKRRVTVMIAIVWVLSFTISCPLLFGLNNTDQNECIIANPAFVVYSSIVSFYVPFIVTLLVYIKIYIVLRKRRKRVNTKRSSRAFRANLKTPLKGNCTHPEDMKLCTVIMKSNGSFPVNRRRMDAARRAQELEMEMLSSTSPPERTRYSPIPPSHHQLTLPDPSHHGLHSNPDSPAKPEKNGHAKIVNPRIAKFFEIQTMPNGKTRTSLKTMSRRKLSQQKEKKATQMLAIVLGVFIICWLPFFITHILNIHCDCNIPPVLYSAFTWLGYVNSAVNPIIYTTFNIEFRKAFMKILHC

CCCN(CCC)C1CCc2cc3c(C=O)c[nH]c3cc2C1 (centres undefined)
Ki [1]: 4.72 µM
Ki (D(2) dopamine receptor): 0.7 µM
ED50 (Rattus norvegicus [2]): 18 µmol/kg
ED50 (Rattus norvegicus [3]): 16.7 µmol/kg
ED50 (Rattus norvegicus [4]): 14 µmol/kg
ED50 (Rattus norvegicus [5]): 13 µmol/kg
ED50 (Rattus norvegicus [6]): 27.8 µmol/kg
pED50 (Rattus norvegicus [7]): 4.87
pED50 (Rattus norvegicus [8]): 4.88
pED50 (Rattus norvegicus [9]): 4.78
pED50 (Rattus norvegicus [10]): 4.74
ED50 (Rattus norvegicus [11]): inactive
Counts/30 min (Rattus norvegicus [12]): 172

CCCN(CCC)C1CCc2ccc3cc[nH]c3c2C1 (centres undefined)
Ki [1]: 0.22 µM
Ki (D(2) dopamine receptor): 0.145 µM
Activity (Rattus norvegicus [13]): 119 Counts 30min-1
ED50 (Rattus norvegicus [14]): Weak activity
ED50 (Rattus norvegicus [15]): inactive
ED50 (Rattus norvegicus [16]): Weak activity
ED50 (Rattus norvegicus [17]): Weak activity
ED50 (Rattus norvegicus [18]): inactive
ED50 (Rattus norvegicus [11]): inactive

CCCN(CCC)C1CCc2ccc3[nH]cc(Cl)c3c2C1 (centres undefined)
Ki [1]: 0.0126 µM
Ki (D(2) dopamine receptor): 0.317 µM
ED50 (Rattus norvegicus [19]): 1.7 µmol/kg
ED50 (Rattus norvegicus [20]): Weak activity
ED50 (Rattus norvegicus [21]): 1.4 µmol/kg
ED50 (Rattus norvegicus [22]): 1.4 µmol/kg
ED50 (Rattus norvegicus [23]): 3.7 µmol/kg
pED50 (Rattus norvegicus [7]): 5.85
pED50 (Rattus norvegicus [8]): 5.86
pED50 (Rattus norvegicus [24]): 5.47
pED50 (Rattus norvegicus [9]): 5.43
pED50 (Rattus norvegicus [10]): 5.78
ED50 (Rattus norvegicus [25]): 3.4 µmol/kg

CCCN(CCC)C1CCc2ccc3[nH]ccc3c2C1 (centres undefined)
Activity (Rattus norvegicus [13]): 177 Counts 30min-1

CCCN(CCC)[C@@H]1CCc2ccc3[nH]ccc3c2C1
Activity (Rattus norvegicus [13]): 82 Counts 30min-1

CCCN(CCC)C1CCc2ccc3[nH]cc(C=O)c3c2C1 (centres undefined)
ED50 (Rattus norvegicus [26]): inactive
ED50 (Rattus norvegicus [3]): 3.3 µmol/kg
ED50 (Rattus norvegicus [4]): 0.13 µmol/kg
ED50 (Rattus norvegicus [5]): 0.11 µmol/kg
ED50 (Rattus norvegicus [6]): 0.3 µmol/kg
pED50 (Rattus norvegicus [7]): 6.88
pED50 (Rattus norvegicus [8]): 6.95
pED50 (Rattus norvegicus [24]): 5.48
pED50 (Rattus norvegicus [9]): 6.52
pED50 (Rattus norvegicus [10]): 7.18
Counts/30 min (Rattus norvegicus [12]): 231

CCCN(CCC)[C@@H]1CCc2ccc3[nH]cc(C#N)c3c2C1
Ki [1]: 0.0027 µM
Ki (D(2) dopamine receptor): 0.419 µM
ED50 (Rattus norvegicus [19]): 0.036 µmol/kg
ED50 (Rattus norvegicus [27]): inactive
ED50 (Rattus norvegicus [28]): inactive
ED50 (Rattus norvegicus [21]): 0.14 µmol/kg
ED50 (Rattus norvegicus [22]): 0.092 µmol/kg
ED50 (Rattus norvegicus [23]): 1.65 µmol/kg
pED50 (Rattus norvegicus [7]): 6.85
pED50 (Rattus norvegicus [8]): 7.03
pED50 (Rattus norvegicus [9]): 5.78
pED50 (Rattus norvegicus [10]): 7.44

CCCN(CCC)C1CCc2ccc3c(C=O)c[nH]c3c2C1 (centres undefined)
Ki [1]: 6.72 µM
Ki (D(2) dopamine receptor): > 16 µM
ED50 (Rattus norvegicus [29]): inactive
ED50 (Rattus norvegicus [15]): inactive
ED50 (Rattus norvegicus [30]): inactive
ED50 (Rattus norvegicus [18]): inactive
ED50 (Rattus norvegicus [31]): inactive
ED50 (Rattus norvegicus [11]): inactive
Counts/30 min (Rattus norvegicus [12]): 7
